Laboratory results: ChEMBL document CHEMBL4765231 (J Med Chem, 2016)
Values after ≈ are worked out from the molar mass of the structure shown.

What was measured:
[1] = Metabolic stability in human microsomes assessed as half life; assay type: ADME, Microsome
NaV1.5 [2] = molecular target: T1, NaV1.5 (Homo sapiens, UniProt Q14524); test: Inhibition of human NaV1.5 expressed in HEK293 cells assessed as inhibition of peak sodium current measured at frequency 3 Hz at -20 mV resting membrane potential at 3 uM by electrophysiology assay relative to control; assay type: cell-based; details: HEK293 cells expressing human NaV1.5
NaV1.1 = NaV1.1 (Homo sapiens, UniProt P35498); test: Inhibition of NaV1.1 (unknown origin) expressed in cells assessed as inhibition of peak INa current at 10 uM at 25 Hz frequency by whole-cell patch clamp method relative to control; assay type: cell-based; details: cells expressing NaV1.1
Summary of the method: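 Whole-cell manual patch clamp on non-cardiac NaV1.x channels, run at room temperature. Series resistance was compensated 90% so the command potential was reached within microseconds.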

[3] = Metabolic stability in rat microsomes assessed as half life; assay type: ADME, Microsome
[4] = Inhibition of late sodium current channel (unknown origin) at 25 Hz frequency by whole cell patch clamp technique; details: Homo sapiens
[5] = Metabolic stability in dog microsomes assessed as half life; assay type: ADME, Canis lupus familiaris, Microsome
[6] = Solubility of compound in water; assay type: physicochemical
Oryctolagus cuniculus [7] = species: Oryctolagus cuniculus; test: Cardioprotective activity in New Zealand White rabbit heart assessed as reversal of ATX-II induced late sodium current prolongation in change in duration of monophasic action potential at 90 percent repolarization at 1 uM by electrocardiographic analysis relative to control; assay type: functional
NaV1.5 [8] = molecular target: T1, NaV1.5; test: Inhibition of human NaV1.5 expressed in HEK293 cells assessed as inhibition of peak sodium current measured at frequency 3 Hz at -20 mV resting membrane potential at 1 uM by electrophysiology assay relative to control; assay type: cell-based; details: HEK293 cells expressing human NaV1.5
Homo sapiens = species: Homo sapiens; test: Inhibition of late sodium current channel (unknown origin) at 1 uM at 25 Hz frequency by whole cell patch clamp technique relative to control
[9] = Toxicity in rabbit model of left circumflex artery ligation-induced ischemia assessed as increase in VT-VF at 1 mg/kg by electrocardiographic analysis; assay type: organism-based, Oryctolagus cuniculus; details: in vivo
[10] = Toxicity in rabbit model of left circumflex artery ligation-induced ischemia assessed as animal death at 1 mg/kg; assay type: organism-based, Oryctolagus cuniculus; details: in vivo
Oryctolagus cuniculus [11] = test: Cardioprotective activity in New Zealand rabbit model of LAD coronary artery occlusion-induced ischemia-reperfusion injury assessed as inhibition of ST segment elevation intravenously administered with compound for 30 mins followed by induction of ischemia for 15 mins and subsequent reperfusion for 15 mins by electrocardiographic analysis; assay type: functional
Oryctolagus cuniculus [12] = species: Oryctolagus cuniculus; test: Cardioprotective activity in New Zealand rabbit model of LAD coronary artery occlusion-induced ischemia-reperfusion injury assessed as inhibition of ST segment elevation at 0.52 uM for 30 mins followed by induction of ischemia for 15 mins and subsequent reperfusion for 15 mins by electrocardiographic analysis; assay type: functional; set-up: scale not given: the % may be the effect or the level left; details: time 60 min, 1 h
[13] = Toxicity in New Zealand rabbit model of LAD coronary artery occlusion-induced ischemia-reperfusion injury assessed as effect on heart rate at 0.28 to 0.52 uM; set-up: species or system Oryctolagus cuniculus; details: in vivo, dose 0.28-0.52 µM
[14] = Toxicity in New Zealand rabbit model of LAD coronary artery occlusion-induced ischemia-reperfusion injury assessed as effect on blood pressure at 0.28 to 0.52 uM; set-up: species or system Oryctolagus cuniculus; details: in vivo, dose 0.28-0.52 µM
Oryctolagus cuniculus [15] = species: Oryctolagus cuniculus; test: Cardioprotective activity in New Zealand rabbit model of LAD coronary artery occlusion-induced ischemia-reperfusion injury assessed as inhibition of ST segment elevation at 0.28 uM for 30 mins followed by induction of ischemia for 15 mins and subsequent reperfusion for 15 mins by electrocardiographic analysis; assay type: functional; set-up: scale not given: the % may be the effect or the level left; details: time 60 min, 1 h
[16] = Toxicity in New Zealand rabbit model of LAD coronary artery occlusion-induced ischemia-reperfusion injury assessed as effect on ECG interval at 0.28 to 0.52 uM; set-up: species or system Oryctolagus cuniculus; details: in vivo, dose 0.28-0.52 µM
[17] = Ratio of drug concentration in brain to plasma of coronary artery occlusion-induced ischemia-reperfusion injury rabbit model intravenously administered with compound for 30 mins measured by LC-MS/MS analysis; assay type: ADME, Oryctolagus cuniculus; details: brain and plasma, iv, read-out: BPR
NaV1.5 [18] = molecular target: T1, NaV1.5; test: Inhibition of human NaV1.5 expressed in HEK293 cells assessed as inhibition of peak sodium current measured at frequency 3 Hz at -120 mV resting membrane potential at 0.3 uM by electrophysiology assay relative to control; details: HEK293 cells expressing human NaV1.5

T1 sequence (Q14524 whole entry): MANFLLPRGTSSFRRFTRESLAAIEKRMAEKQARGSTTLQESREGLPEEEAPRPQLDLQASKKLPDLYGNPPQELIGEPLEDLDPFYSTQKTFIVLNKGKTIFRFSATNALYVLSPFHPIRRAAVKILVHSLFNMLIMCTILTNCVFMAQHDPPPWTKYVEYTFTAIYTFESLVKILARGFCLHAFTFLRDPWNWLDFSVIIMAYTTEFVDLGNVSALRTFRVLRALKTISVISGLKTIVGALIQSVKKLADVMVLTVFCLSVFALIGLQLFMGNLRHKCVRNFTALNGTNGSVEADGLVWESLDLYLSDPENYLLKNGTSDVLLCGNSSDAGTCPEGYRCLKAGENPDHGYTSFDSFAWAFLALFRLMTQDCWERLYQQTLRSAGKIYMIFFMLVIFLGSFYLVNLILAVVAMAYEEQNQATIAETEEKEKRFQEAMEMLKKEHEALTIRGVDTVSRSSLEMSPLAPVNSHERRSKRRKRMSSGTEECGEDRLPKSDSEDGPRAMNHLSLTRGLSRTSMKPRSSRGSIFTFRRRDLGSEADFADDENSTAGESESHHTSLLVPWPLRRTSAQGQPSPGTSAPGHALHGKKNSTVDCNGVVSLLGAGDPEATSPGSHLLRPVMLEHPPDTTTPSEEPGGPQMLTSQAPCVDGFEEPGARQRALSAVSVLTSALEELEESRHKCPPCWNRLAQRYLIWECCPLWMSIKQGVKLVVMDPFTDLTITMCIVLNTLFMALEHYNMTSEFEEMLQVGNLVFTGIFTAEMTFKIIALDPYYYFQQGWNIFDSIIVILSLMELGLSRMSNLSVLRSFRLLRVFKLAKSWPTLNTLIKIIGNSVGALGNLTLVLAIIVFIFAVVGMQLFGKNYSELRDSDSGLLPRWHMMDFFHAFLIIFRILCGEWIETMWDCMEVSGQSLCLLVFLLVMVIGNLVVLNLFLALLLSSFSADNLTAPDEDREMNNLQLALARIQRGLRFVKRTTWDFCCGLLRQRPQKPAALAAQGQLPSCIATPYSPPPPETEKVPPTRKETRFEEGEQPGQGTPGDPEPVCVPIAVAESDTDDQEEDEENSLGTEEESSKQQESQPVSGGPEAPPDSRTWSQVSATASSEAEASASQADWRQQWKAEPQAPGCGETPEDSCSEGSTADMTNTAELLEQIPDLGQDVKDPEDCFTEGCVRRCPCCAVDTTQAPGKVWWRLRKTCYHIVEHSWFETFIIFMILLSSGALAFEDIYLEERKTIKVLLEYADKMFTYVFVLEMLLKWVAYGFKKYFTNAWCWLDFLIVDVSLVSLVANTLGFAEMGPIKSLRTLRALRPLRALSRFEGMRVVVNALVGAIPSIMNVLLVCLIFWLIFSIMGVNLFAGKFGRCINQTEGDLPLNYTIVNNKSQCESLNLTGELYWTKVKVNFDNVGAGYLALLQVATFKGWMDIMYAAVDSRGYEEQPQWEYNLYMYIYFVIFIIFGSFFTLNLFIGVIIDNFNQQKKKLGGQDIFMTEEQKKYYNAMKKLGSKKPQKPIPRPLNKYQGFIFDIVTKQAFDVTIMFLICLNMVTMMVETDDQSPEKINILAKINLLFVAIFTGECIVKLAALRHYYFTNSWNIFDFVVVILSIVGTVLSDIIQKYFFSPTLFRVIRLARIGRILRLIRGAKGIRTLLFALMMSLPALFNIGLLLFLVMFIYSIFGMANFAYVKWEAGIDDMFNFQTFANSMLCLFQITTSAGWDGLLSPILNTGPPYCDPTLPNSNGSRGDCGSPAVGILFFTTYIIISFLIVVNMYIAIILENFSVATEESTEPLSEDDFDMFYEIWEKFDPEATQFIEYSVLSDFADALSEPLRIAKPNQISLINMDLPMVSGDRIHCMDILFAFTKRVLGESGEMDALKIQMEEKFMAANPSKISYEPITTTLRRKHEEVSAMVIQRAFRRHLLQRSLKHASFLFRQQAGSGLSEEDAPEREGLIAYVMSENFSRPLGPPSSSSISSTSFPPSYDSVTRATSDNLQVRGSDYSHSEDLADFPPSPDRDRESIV

| SMILES | half-life [1] [h] | inhibition at 10 µM (NaV1.1) [%] | half-life [3] [h] | IC50 [4] [µM] | half-life [5] [h] | Activity (Oryctolagus cuniculus [7]) [%] | inhibition (Homo sapiens) [%] | other results |
| --- | --- | --- | --- | --- | --- | --- | --- | --- |
| O=C1c2cc(-c3ccc(OC(F)(F)F)cc3)ccc2OCCN1CCc1ncccn1 | 0.467 | 67 | 0.467 | 1 | 1.55 |  |  | inhibition at 3 µM (NaV1.5 [2]): 13% |
| O=C1c2cc(-c3ccc(OC(F)(F)F)cc3)ccc2CCN1Cc1ncccn1 | 6.58 | 23 | 2.5 | 2.31 | 2.62 | 6 |  | solubility [6]: 60 µM (≈ 24 µg/mL) |
| O=C1c2cc(-c3ccc(Cl)c(F)c3)ccc2OCCN1Cc1ncccn1 | 5.5 | 23 | 1.63 | 1.61 | 1.92 | 58 |  | inhibition at 1 µM (NaV1.5 [8]): 8% |
| CC(=O)Nc1cc(OC(F)(F)F)ccc1-c1ccc2c(c1)C(=O)N(Cc1ncccn1)CCO2 |  |  |  |  |  |  | 4 |  |
| O=C(NCC1CCCCN1)c1cc(OCC(F)(F)F)ccc1OCC(F)(F)F (stereo not drawn) [FLECAINIDE] |  |  |  |  |  |  |  | Activity [9]: Toxic; Activity [10]: Toxic |
| O=C1c2cc(-c3ccc(Cl)cc3)ccc2OCCN1Cc1ncccn1 | 3.23 | 31 | 1.6 | 1.62 | 1.05 | 68 |  | inhibition at 3 µM (NaV1.5 [2]): 17% |
| O=C1c2cc(-c3ccc(C(F)(F)F)cc3)ccc2OCCN1Cc1ncccn1 | 5.8 | 60 | 3.52 | 1.08 | 6.18 | 62 |  | EC50 (Oryctolagus cuniculus [11]): 0.3 µM; Activity (Oryctolagus cuniculus [11]; time 60.0 min): Dose-dependent effect; Activity (Oryctolagus cuniculus [12]): 88%; Activity [13]: Non-Toxic; solubility [6]: 87 µM (≈ 34.7 µg/mL); inhibition at 3 µM (NaV1.5 [2]): 27%; Activity [14]: Non-Toxic; Activity (Oryctolagus cuniculus [15]): 38%; Activity [16]: Non-Toxic |
| CC(=O)Nc1ccnc(CN2CCOc3ccc(-c4ccc(OC(F)(F)F)cc4)cc3C2=O)n1 |  |  |  |  |  |  | 6 |  |
| Cc1noc(Cn2cnc3ccc(-c4ccc(OC(F)(F)F)cc4)cc3c2=O)n1 |  |  |  |  |  |  | 48 | Kp at 0.5 h [17]: 15 |
| Cc1noc(Cn2ncc3ccc(-c4ccc(OC(F)(F)F)cc4)cc3c2=O)n1 |  |  |  |  |  |  | 39 | Kp at 0.5 h [17]: 4.4 |
| COc1ccc(-c2ccc3c(c2)C(=O)N(Cc2ncccn2)CCO3)cc1 |  |  |  |  |  |  | 13 |  |
| Nc1ccnc(CN2CCOc3ccc(-c4ccc(OC(F)(F)F)cc4)cc3C2=O)n1 |  | 52 |  | 2.48 |  |  |  | inhibition at 3 µM (NaV1.5 [2]): 37% |
| O=C1c2cc(-c3ccc(OC(F)F)cc3)ccc2OCCN1Cc1ncccn1 |  |  |  |  |  |  | 13 |  |
| O=C1c2cc(-c3ccc(OC(F)(F)F)cc3F)ccc2OCCN1Cc1ncccn1 | 4.02 | 35 | 5.13 | 1.28 | 2.6 | 39 |  | inhibition at 3 µM (NaV1.5 [2]): 37% |
| CS(=O)(=O)c1ccc(-c2ccc3c(c2)C(=O)N(Cc2ncccn2)CCO3)cc1 |  |  |  |  |  |  | 3 |  |
| O=C1c2cc(-c3ccc(OC(F)(F)F)cc3)ccc2OCCN1Cc1ncccc1F | 2.48 | 82 | 1.48 | 0.16 | 3.23 |  |  | inhibition at 0.3 µM (NaV1.5 [18]): 23% |
| O=C1c2cc(-c3cccc(OC(F)(F)F)c3)ccc2OCCN1Cc1ncccn1 | 4.95 | 18 | 4.9 | 2.03 | 0.717 | 29 |  | inhibition at 3 µM (NaV1.5 [2]): 3% |
| O=C1c2cc(-c3ccc(OC(F)(F)F)c(Cl)c3)ccc2OCCN1Cc1ncccn1 | 6.55 | 33 | 5.63 | 0.77 |  | 23 |  | inhibition at 3 µM (NaV1.5 [2]): 15% |
| O=C1c2cc(-c3ccccc3OC(F)(F)F)ccc2OCCN1Cc1ncccn1 |  |  |  |  |  |  | 26 |  |
| O=C1c2cc(-c3ccc(C(F)F)cc3)ccc2OCCN1Cc1ncccn1 |  |  |  |  |  |  | 17 |  |
| O=C1c2cc(-c3ccc(OC(F)(F)F)cc3)ccc2OCCN1Cc1ccccn1 | 2.5 | 67 | 1.15 | 0.5 | 2.78 |  |  | solubility [6]: < 1 µM |
| COc1ccnc(CN2CCOc3ccc(-c4ccc(OC(F)(F)F)cc4)cc3C2=O)n1 | 6.58 | 60 | 4.52 | 0.97 | 1.45 |  |  | inhibition at 1 µM (NaV1.5 [8]): 27% |
| O=C1c2cc(-c3cccc(C(F)(F)F)c3)ccc2OCCN1Cc1ncccn1 |  |  |  | 3.03 |  |  |  |  |
| O=C1c2cc(-c3ccccc3)ccc2OCCN1Cc1ncccn1 |  |  |  |  |  |  | 18 |  |
| O=c1c2cc(-c3ccc(C(F)(F)F)cc3)ccc2nnn1Cc1nnc(C2CC2)o1 |  |  |  |  |  |  | 51 | EC50 (Oryctolagus cuniculus [11]): 0.97 µM; Kp at 0.5 h [17]: 0.86 |
| O=C1c2cc(-c3ccc(C(F)(F)F)cc3)ccc2CCN1Cc1ncccn1 | 5.07 | 15 | 5.9 | 2.07 | 5.33 | 25 |  | solubility [6]: 28 µM (≈ 10.7 µg/mL) |
